Screening results as filed in PubChem.
VIM-2 inhibitor: inhibitors of Pseudomonas aeruginosa VIM-2 metallo-beta-lactamase. purified VIM-2, nitrocefin hydrolysis, epi-absorbance fluorescence. inhibition, % at 5.6 µM. 290,000 tested, 0.89% active. AID 1527;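 active means inhibition above the mean of all tested compounds plus 3 SD, cutoff set per screening run, cut at about 7.5% in these data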;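 further: red hydrolysis product quenches plate fluorescence so inhibitors raise well fluorescence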
NALP3 yeast inh: blocks the NALP3 inflammasome reconstituted in yeast. Yeast reconstituted NLRP3/ASC/caspase-1, beta-gal luminescence, 24 h. inhibition, % at 10 µM. 330,000 tested, 0.39% active;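 active means inhibition of 50% or more; inactive means inhibition below 50%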
PolyA inhibitor: inhibitors of polyadenylation in S. cerevisiae. S. cerevisiae SKY197-pL101 polyadenylation reporter, beta-gal luminescence; efflux-impaired pdr1/pdr3 knockout yeast; score 100 = 6 SD above DMSO. activity score, % at 12 µM. 300,000 tested, 0.02% active. AID 1875;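 active means lowest replicate activity score at least 50, where 100 means six control SD above control mean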;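 further: yeast exposed to compound for 9 h at 30 °C; higher score means more reporter readthrough which indicates perturbed polyadenylation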
NALP1 yeast inh: inhibitors of NALP1 inflammasome in yeast. S. cerevisiae NALP1/ASC/caspase-1 growth, X-gal OD620, 72 h. inhibition, % at 10 µM. 280,000 tested, 0.61% active; in the data active means inhibition mostly above about 24%, no sharp cut-off; inactive means mostly below about 32%
SUMO Mot1 rescue: blocks SUMOylation pathway, rescuing yeast Mot1-301 growth. S. cerevisiae Mot1-301 growth rescue, ATP luminescence, 38.5C; percent above DMSO median, 100 means doubled. growth rescue, % at 18.8 µM. 320,000 tested, 1% active. AID 2716;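 active means every valid replicate shows activation above 250% relative to neutral control wells; inactive means the rest, any valid replicate at or below 250%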
IMP-1 inh: blocks Pseudomonas aeruginosa IMP-1 metallo-beta-lactamase. 290,000 tested, 0.45% active. inhibition, % at 5.6 µM. purified IMP-1, nitrocefin hydrolysis, epi-absorbance fluorescence;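 active means inhibition above the mean plus 3 SD of all compounds in the same screening run, cut at about 4.5% in these data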
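Assay system: purified IMP-1; Quantity: IMP-1 0.2 nM before substrate addition; Medium: HEPES buffer pH 7.1 with ZnSO4 and Brij 35; Incubation: 15 min enzyme–compound preincubation, then 25 min nitrocefin reaction, 25 °C; Signal: fluorescence quenching readout, ex 480/em 530 nm; Controls: DMSO with and without IMP-1; Repeats: singlicate testing.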
Mot1 SUMO dose: SUMO pathway inhibitors in yeast Mot1-301 growth | shares compounds with SUMO Mot1 rescue | S. cerevisiae Mot1-301 galactose growth, ATP luminescence, 24 h; -100 = growth of slx-deleted rescue strain | growth activity, percent, % at 42 µM | 2,300 tested, under 10 active;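 active means Signal drops as the depositor expects, and the fitted half-maximal dose is no more than ten times the top valid tested dose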;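 further: more negative values mean stronger growth rescue toward the control strain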
A number is an active result; . = inactive; / = no result shown; + = active, no number. Most compounds without a hit are left out; they make up all but 2.9% or so of the library.

SMILES | VIM-2 inhibitor | NALP3 yeast inh | PolyA inhibitor | NALP1 yeast inh | SUMO Mot1 rescue | IMP-1 inh | Mot1 SUMO dose
CCOC(=O)C1CCCN(C(=O)c2cc(-c3ccc(F)cc3)nc3ccccc23)C1 (stereo unspecified) | . | . | . | . | 463.4 | . | .
CCOc1c(C)cc(S(=O)(=O)NCc2ccccn2)c(C)c1C | . | . | . | . | . | . | /
CN(Cc1ccc(C(C)(C)C)cc1)C(=O)c1ccc2c(=O)n3c(nc2c1)CCC3 | / | . | . | / | 399 | / | .
CN(C(=O)CSc1nc(-c2ccccc2)c(-c2ccccc2)o1)C1CCS(=O)(=O)C1 (stereo unspecified) | . | . | . | . | 543 | . | .
O=C(/C=C/c1ccc(F)cc1)NCCC1=CCCCC1 | . | . | . | . | . | . | /
Cc1ccc(C(C)C)c(Oc2nnnn2-c2ccccc2)c1 | . | . | . | . | . | . | /
CCOc1ccccc1N(C)C(=O)c1cc2c(=O)n(CC)c3ccccc3c2s1 | . | . | . | / | . | . | /
Oc1ccc(/C=N/Nc2ccccc2)cc1 | . | . | . | . | . | . | /
CC1=CC(C)(C)N2C(=O)C3(NCCc4c3[nH]c3ccccc43)c3cc(C)cc1c32 (stereo unspecified) | . | . | . | / | 506 | . | .
Cc1cc(C#Cc2c(-c3ccccc3)n(C)c3ccccc23)ccc1F | . | . | . | . | 716 | . | .
COc1ccc(/C=C/C(=O)NC(=S)Nc2ccccn2)cc1 | . | . | . | . | 900 | . | .
NNC(=O)c1[nH]c2ccccc2c1-c1ccccc1 | . | . | . | . | 653 | . | .
CC(=O)Oc1cccc(N2C(=O)c3ccc(C(=O)Nc4c[nH]c(=O)[nH]c4=O)cc3C2=O)c1 | . | . | . | . | 553.9 | . | .
Cc1cccc(N2C(=O)CCC2=O)n1 | . | . | . | . | . | . | /
Cc1ccc(C(=O)N2CCC(Cc3ccccc3)CC2)cc1S(=O)(=O)N1CCOCC1 | / | . | / | / | / | / | /
COc1cccc(NC(=O)CCS(=O)(=O)c2ccc(Br)cc2)c1 | . | . | . | . | . | . | /
O=C(CSc1nncc2ccccc12)Nc1cccc(O)c1 | . | . | . | . | . | . | /
CN(C)CCN(Cc1ccccc1)S(=O)(=O)c1ccc(-c2ccc(=O)[nH]n2)s1 | . | . | . | . | . | . | /
CCN(C(=O)c1cc2c(=O)n3ccccc3nc2s1)C1CCCCC1 | . | . | . | . | . | . | /
CCC(Cc1ccccc1)NC(=O)c1ccc2nc(N3CCOCC3)sc2c1 (stereo unspecified) | . | . | . | . | . | . | /
Cc1ccc(CN(C)C(=O)c2ccc3c(c2)NC(=O)CS3)o1 | . | . | . | / | 363.8 | . | .
COCCNCc1ccccc1 | . | . | . | . | 647 | . | .
CCOC(=O)CCN(c1ccccc1)S(=O)(=O)c1ccc(-c2ccc(=O)[nH]n2)s1 | . | . | . | . | 587.5 | . | .
Cc1ccc(S(=O)(=O)N(C)c2ccc(OC(=O)CN3C(=O)NC4(CCCC4)C3=O)cc2)cc1C | / | . | . | / | + | / | .
O=C(C1CCCO1)N1CCN(C(=S)Nc2cc(F)cc(F)c2)CC1 (stereo unspecified) | . | . | . | . | . | . | /
SMILES | VIM-2 inhibitor | NALP3 yeast inh | PolyA inhibitor | NALP1 yeast inh | SUMO Mot1 rescue | IMP-1 inh | Mot1 SUMO dose
Clc1ccc(CN2CCc3c([nH]c4ccccc34)C2)cc1Cl | . | . | . | . | . | . | /
O=C(CSc1nnc(NC(=O)C2CC2)s1)Nc1ccccc1Cl | . | . | . | . | . | . | /
COc1ccccc1NC(=O)CSc1nc(O)c(Cc2ccccc2)c(=O)[nH]1 | . | . | . | . | + | . | .
CCOC(=O)[C@@H]1[C@H]2COc3ccccc3[C@@H]2N2C(=O)N(c3cccc(Cl)c3)C(=O)[C@]12C | . | . | . | . | . | . | /
COC(=O)C(NC(=O)c1ccccc1C(=O)O)c1ccc2ccccc2c1 (stereo unspecified) | . | . | . | . | . | . | /
O=C(c1ccncc1)N(Cc1ccccc1)Cc1nc2ccccc2c(=O)[nH]1 | . | . | . | . | 414 | . | .
CCOC(=O)C1CCN(C(=O)c2ccc3c(c2)NC(=O)/C(=C/c2ccccc2)S3)CC1 | . | . | . | . | 404.8 | . | .
CC1=C/C(=N\OS(=O)(=O)c2ccccc2)C(C(C)C)=CC1=O | . | / | / | 102 | 413 | . | .
